Source: ChEMBL document CHEMBL1134569, “Synthesis and in vitro and in vivo antimalarial activity of new 4-anilinoquinolines” (J Med Chem, 2001)

Experiments:
Plasmodium falciparum [1] = test: Inhibitory activity against chloroquine-resistant Plasmodium falciparum FcB1R; assay type: functional, organism-based; conditions: Plasmodium falciparum
[2] = Cytotoxicity upon MPMs (mouse peritoneal macrophages) at 32 uM concentration; Toxic Compound.
Outline: (§1)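 Mouse peritoneal macrophages harvested 48 h after potato-starch stimulation and seeded at 30000 cells/well. After 24 h, washed and exposed to 2-fold drug dilutions in RPMI + 5% FCS (final DMSO below 0.5%) at 37 °C, 5% CO₂, for 7 days. Toxicity scored microscopically as toxic or not versus untreated controls.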

[3] = Cytotoxicity upon MPMs (mouse peritoneal macrophages) at 2 uM concentration; NT=No toxicity; outline: as §1
[4] = Cytotoxicity upon MPMs (mouse peritoneal macrophages) at 12.5 uM concentration; Toxic Compound; outline: as §1
[5] = Cytotoxicity upon MRC-5 cells (diploid embryonic lung cell line) at 3.1 uM concentration; assay type: cell-based, MRC5; conditions: human
Outline: (§2)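 MRC-5 human diploid embryonic lung cells seeded at 5000/well, washed after 24 h, then given 2-fold drug dilutions in RPMI + 5% FCS (final DMSO below 0.5%). Incubated at 37 °C, 5% CO₂, for 7 days. MTT read-out at 540 nm, scored as percent absorbance reduction versus untreated controls.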

[6] = Cytotoxicity upon MPMs (mouse peritoneal macrophages) at 6.3 uM concentration; Toxic Compound; outline: as §1
[7] = Cytotoxicity upon MPMs (mouse peritoneal macrophages) at 3.1 uM concentration; NT= No toxicity.; outline: as §1
Plasmodium falciparum [8] = test: Inhibitory activity against chloroquine-sensitive Plasmodium falciparum THAI
[9] = Cytotoxicity upon MRC-5 cells (diploid embryonic lung cell line) at 1 uM concentration; assay type: cell-based, MRC5; conditions: human; outline: as §2
[10] = Cytotoxicity upon MRC-5 cells (diploid embryonic lung cell line) at 32 uM concentration; assay type: cell-based, MRC5; conditions: human; outline: as §2
[11] = Cytotoxicity upon MRC-5 cells (diploid embryonic lung cell line) at 25 uM concentration; assay type: cell-based, MRC5; conditions: human; outline: as §2
[12] = Cytotoxicity upon MRC-5 cells (diploid embryonic lung cell line) at 6.3 uM concentration; assay type: cell-based, MRC5; conditions: human; outline: as §2
[13] = Cytotoxicity upon MRC-5 cells (diploid embryonic lung cell line) at 12.5 uM concentration; assay type: cell-based, MRC5; conditions: human; outline: as §2
Plasmodium falciparum [14] = test: Inhibitory activity against chloroquine-resistant Plasmodium falciparum K1; assay type: functional, organism-based
[15] = Cytotoxicity upon MRC-5 cells (diploid embryonic lung cell line) at 8 uM concentration; assay type: cell-based, MRC5; conditions: human; outline: as §2
[16] = Cytotoxicity upon MPMs (mouse peritoneal macrophages) at 6.3 uM conc.; Toxic; outline: as §1
[17] = Cytotoxicity upon MPMs (mouse peritoneal macrophages) at 2 uM; outline: as §1
[18] = Cytotoxicity upon MRC-5 cells (diploid embryonic lung cell line) at 1.6 uM conc.; assay type: cell-based, MRC5; conditions: human; outline: as §2
[19] = Cytotoxicity upon MRC-5 cells (diploid embryonic lung cell line) at 25 uM conc.; assay type: cell-based, MRC5; conditions: human; outline: as §2
[20] = Cytotoxicity upon MRC-5 cells (diploid embryonic lung cell line) at 6.3 uM; assay type: cell-based, MRC5; conditions: human; outline: as §2
[21] = Cytotoxicity upon MPMs (mouse peritoneal macrophages) at 12.5 uM conc.; Toxic; outline: as §1
[22] = Cytotoxicity upon MPMs (mouse peritoneal macrophages) at 12.5 uM conc.;NT=No Toxicity; outline: as §1
Mus musculus [23] = test: Change in the mean survival time of the treated mice infected with Plasmodium berghei, dosed at 40 mg/kg; assay type: functional
Outline: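 P. berghei ANKA 65 in 4-week-old female Swiss CD-1 mice (20-25 g), infected ip with about 10⁷ parasitized erythrocytes; 40 mg/kg given orally at infection (formulated in 100% DMSO), then ip over the following 4 days; three mice per group; mean survival time of treated mice compared with three infected DMSO-dosed controls.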

Mus musculus [24] = test: Antimalarial activity on Plasmodium berghei in mice (Mus musculus) dosed at 40 mg/kg at day 4; assay type: functional
Outline: (§3)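 Female Swiss CD-1 mice (4 weeks, 20-25 g), three per group, infected ip with about 10⁷ P. berghei ANKA 65 parasitized erythrocytes from an infected donor. Dosed orally at 40 mg/kg in 100% DMSO at infection, then ip for the following 4 days. Parasitaemia reduction and mean survival time compared with three DMSO-dosed infected controls.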

[25] = Cytotoxicity upon MPMs (mouse peritoneal macrophages) at 6.3 uM; outline: as §1
[26] = Cytotoxicity upon MRC-5 cells (diploid embryonic lung cell line) at 1 uM; assay type: cell-based, MRC5; conditions: human; outline: as §2
[27] = Cytotoxicity upon MRC-5 cells (diploid embryonic lung cell line) at 8 uM; assay type: cell-based, MRC5; conditions: human; outline: as §2
[28] = Cytotoxicity upon MRC-5 cells (diploid embryonic lung cell line) at 32 uM; assay type: cell-based, MRC5; conditions: human; outline: as §2
[29] = Cytotoxicity upon MPMs (mouse peritoneal macrophages) at 8 uM conc.;NT=No Toxicity; outline: as §1
[30] = Cytotoxicity upon MPMs (mouse peritoneal macrophages) at 32 uM; outline: as §1
[31] = Cytotoxicity upon MPMs (mouse peritoneal macrophages) at 2 uM conc.; Toxic; outline: as §1
[32] = Cytotoxicity upon MPMs (mouse peritoneal macrophages) at 8 uM; outline: as §1
[33] = Cytotoxicity upon MRC-5 cells (diploid embryonic lung cell line) at 3.1 uM; assay type: cell-based, MRC5; conditions: human; outline: as §2
[34] = Cytotoxicity upon MRC-5 cells (diploid embryonic lung cell line) at 12.5 uM; assay type: cell-based, MRC5; conditions: human; outline: as §2
Mus musculus [35] = test: Antimalarial activity on Plasmodium berghei in mice (Mus musculus) dosed at 40 mg/kg at day 7; assay type: functional; outline: as §3
[36] = Cytotoxicity upon MPMs (mouse peritoneal macrophages) at 3.1 uM conc.;NT=No Toxicity; outline: as §1

SMILES | IC50 (Plasmodium falciparum [1]) [µM] | IC50 (Plasmodium falciparum [8]) [µM] | IC50 (Plasmodium falciparum [14]) [µM] | NT [17] | cytotoxicity at 1.6 µM [18] [%] | cytotoxicity at 25 µM [19] [%] | cytotoxicity at 6.3 µM [20] [%] | cytotoxicity at 1 µM [26] [%] | cytotoxicity at 8 µM [27] [%] | cytotoxicity at 32 µM [28] [%] | NT [29] | Cytotoxicity [30] | other results
CCN(CC)Cc1cc(Nc2ccnc3cc(Cl)ccc23)ccc1O.Cl | 0.0074 | 0.0073 | 0.0145 | – | – | – | – | – | – | – | – | – | Cytotoxicity [2]: Toxic; NT [3]: No toxicity; Cytotoxicity [4]: Toxic; cytotoxicity at 3.1 µM [5]: 0%; Cytotoxicity [6]: Toxic; NT [7]: No toxicity; cytotoxicity at 1 µM [9]: 0%; cytotoxicity at 32 µM [10]: 91%; cytotoxicity at 25 µM [11]: 91%; cytotoxicity at 6.3 µM [12]: 0%; cytotoxicity at 12.5 µM [13]: 0%; cytotoxicity at 8 µM [15]: 0%
O=C(CN1CCCCC1)Nc1cc(COC(=O)CCCCCCCN2CCCCC2)cc(Nc2ccnc3cc(Cl)ccc23)c1 | 0.165 | – | – | Cytotoxicity upon MPMs at 2 uM | 0 | 83 | 84 | – | – | – | – | – | Cytotoxicity [16]: Toxic; Cytotoxicity [21]: Toxic
O=C(CN1CCCCC1)Nc1cc(COC(=O)CCCCN2CCCCC2)cc(Nc2ccnc3cc(Cl)ccc23)c1 | 0.0155 | 0.0173 | 0.0191 | Cytotoxicity upon MPMs at 2 uM | 0 | 92 | 90 | – | – | – | – | – | NT [22]: Cytotoxicity upon MPMs at 2 uM; Excess MST (Mus musculus [23]): 0%; Reduction in parasitemia (Mus musculus [24]): 99.99%; NT [25]: Cytotoxicity upon MPMs at 2 uM
O=Cc1cc(NC(=O)CN2CCCCC2)cc(Nc2ccnc3cc(Cl)ccc23)c1 | 0.282 | – | – | Cytotoxicity upon MPMs at 2 uM | – | – | – | 0 | 0 | 0 | Cytotoxicity upon MPMs at 2 uM | – | –
CN(C)CCNCc1cc(NC(=O)CN2CCCCC2)cc(Nc2ccnc3cc(Cl)ccc23)c1 | 0.0155 | – | – | Cytotoxicity upon MPMs at 2 uM | – | – | – | 0 | 15 | 100 | Cytotoxicity upon MPMs at 2 uM | Cytotoxicity upon MPMs at 32 uM | –
O=C(CN1CCCCC1)Nc1cc(COC(=O)c2ccnc3ccccc23)cc(Nc2ccnc3cc(Cl)ccc23)c1 | 0.0256 | – | – | Cytotoxicity upon MPMs at 2 uM | 62 | 100 | 100 | – | – | – | – | – | Cytotoxicity [16]: Toxic; Cytotoxicity [21]: Toxic
O=C(CN1CCCCC1)Nc1cc(CN2CCCCC2)cc(Nc2ccnc3cc(Cl)ccc23)c1 | 0.0102 | 0.0067 | 0.0081 | – | – | – | – | 43 | 100 | 100 | – | Cytotoxicity upon MPMs at 32 uM | Cytotoxicity [31]: Toxic; Cytotoxicity [32]: Cytotoxicity upon MPMs at 32 uM
CC1CCN(CC(=O)Nc2cc(CO)cc(Nc3ccnc4cc(Cl)ccc34)c2)CC1 | 0.0777 | – | – | – | – | – | 0 | – | – | – | – | – | Cytotoxicity [16]: Toxic; cytotoxicity at 3.1 µM [33]: 0%; cytotoxicity at 12.5 µM [34]: 100%; Cytotoxicity [21]: Toxic
COc1ccc(CNCc2cc(NC(=O)CN3CCCCC3)cc(Nc3ccnc4cc(Cl)ccc34)c2)cc1 | 0.0044 | – | – | – | – | – | – | 100 | 100 | 100 | – | Cytotoxicity upon MPMs at 32 uM | Cytotoxicity [31]: Toxic; Cytotoxicity [32]: Cytotoxicity upon MPMs at 32 uM
O=C(CN1CCCCC1)Nc1cc(CN2CCOCC2)cc(Nc2ccnc3cc(Cl)ccc23)c1 | 0.0095 | 0.0128 | 0.0124 | Cytotoxicity upon MPMs at 2 uM | – | – | – | 0 | 0 | 100 | Cytotoxicity upon MPMs at 2 uM | Cytotoxicity upon MPMs at 32 uM | Reduction in parasitemia (Mus musculus [24]): 100%
N#Cc1ccc(CN2CCN(Cc3cc(NC(=O)CN4CCCCC4)cc(Nc4ccnc5cc(Cl)ccc45)c3)CC2)cc1 | 0.0133 | – | – | Cytotoxicity upon MPMs at 2 uM | – | – | – | 0 | 100 | 100 | Cytotoxicity upon MPMs at 2 uM | Cytotoxicity upon MPMs at 32 uM | –
O=C(CN1CCCCC1)Nc1cc(COC(=O)CCCCN2CCOCC2)cc(Nc2ccnc3cc(Cl)ccc23)c1 | 0.0141 | 0.0152 | 0.0225 | Cytotoxicity upon MPMs at 2 uM | 0 | 0 | 0 | – | – | – | – | – | NT [22]: Cytotoxicity upon MPMs at 2 uM; Excess MST (Mus musculus [23]): 100%; Reduction in parasitemia (Mus musculus [24]): 97.9%; NT [25]: Cytotoxicity upon MPMs at 2 uM
CN(C)CCCNCc1cc(NC(=O)CN2CCCCC2)cc(Nc2ccnc3cc(Cl)ccc23)c1 | 0.134 | – | – | Cytotoxicity upon MPMs at 2 uM | – | – | – | 0 | 0 | 78 | Cytotoxicity upon MPMs at 2 uM | Cytotoxicity upon MPMs at 32 uM | –
O=C(CN1CCCCC1)Nc1cc(CO)cc(Nc2ccnc3cc(Cl)ccc23)c1 | 0.0445 | 0.0896 | 0.152 | – | 0 | 98 | 0 | 0 | 0 | 99 | – | – | cytotoxicity at 3.1 µM [33]: 0%; Excess MST (Mus musculus [23]): 110%; Reduction in parasitemia (Mus musculus [35]): 60%; NT [36]: Cytotoxicity upon MPMs at 6.3 uM; cytotoxicity at 12.5 µM [34]: 0%; Cytotoxicity [21]: Toxic; NT [25]: Cytotoxicity upon MPMs at 6.3 uM
